Activity calls are given as the source filed them. No cut-off for these calls is given here.
Columns and labels:
SEM cells [1] = assay: Induction of apoptosis in human SEM cells assessed as activated caspase3 levels at 0.5 uM after 6 hrs by immunoblot analysis; assay type: functional, cell-based
SEM cells [2] = assay: Effect on cell cycle in human SEM cells assessed as accumulation at G0/G1 phase at 1 uM after 24 hrs by propidium iodide staining based flow cytometry analysis (reference value: 45.75%); assay type: functional
[3] = Cytotoxicity in human SEM cells assessed as cell death at 1 uM after 24 hrs; assay type: cell-based
SEM cells [4] = assay: Induction of apoptosis in human SEM cells assessed as viable cells at 1 uM measured after 24 hrs by annexin V-propidium iodide staining based flow cytometric analysis (reference value: 1.5%); assay type: functional; settings: read-out: Activity
NALM-6 [5] = assay: Induction of apoptosis in human NALM6 cells assessed as late apoptotic cells at 0.5 uM measured after 24 hrs by annexin V-propidium iodide staining based flow cytometric analysis (reference value: 4.3%); assay type: functional
NALM-6 [6] = assay: Induction of apoptosis in human NALM6 cells assessed as cleaved PARP level at 0.5 uM measured after 3 and 6 hrs by immunoblot analysis; assay type: functional, cell-based
SEM cells [7] = assay: Induction of apoptosis in human SEM cells assessed as early apoptotic cells at 1 uM measured after 24 hrs by annexin V-propidium iodide staining based flow cytometric analysis (reference value: 85.3%); assay type: functional
NALM-6 [8] = assay: Induction of apoptosis in human NALM6 cells assessed as activated caspase3 level at 0.5 uM after 3 hrs by immunoblot analysis; assay type: functional, cell-based
NALM-6 [9] = assay: Induction of apoptosis in human NALM6 cells assessed as necrotic cells at 0.5 uM measured after 24 hrs by annexin V-propidium iodide staining based flow cytometric analysis (reference value: 0.0%); assay type: functional
SEM cells [10] = assay: Induction of apoptosis in human SEM cells assessed as necrotic cells at 1 uM measured after 24 hrs by annexin V-propidium iodide staining based flow cytometric analysis (reference value: 0.0%); assay type: functional
SEM cells [11] = assay: Induction of apoptosis in human SEM cells assessed as late apoptotic cells at 1 uM measured after 24 hrs by annexin V-propidium iodide staining based flow cytometric analysis (reference value: 7.2%); assay type: functional
NALM-6 [12] = assay: Induction of apoptosis in human NALM6 cells assessed as early apoptotic cells at 0.5 uM measured after 24 hrs by annexin V-propidium iodide staining based flow cytometric analysis (reference value: 91.5%); assay type: functional
NALM-6 [13] = assay: Induction of apoptosis in human NALM6 cells assessed as cleaved PARP level at 0.5 uM measured after 12 hrs by immunoblot analysis; assay type: functional, cell-based
NALM-6 [14] = assay: Induction of apoptosis in human NALM6 cells assessed as late apoptotic cells at 8.5 uM measured after 24 hrs by annexin V-propidium iodide staining based flow cytometric analysis (reference value: 4.3%); assay type: functional
How it was run: (§1)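 SEM and Nalm06 cells were treated for 24 hr, then stained with fluorochrome-labeled Annexin V and propidium iodide for flow cytometry. Quadrants were scored as viable, early apoptotic, late apoptotic (Q2) and necrotic. DMSO was the negative control and 1 µM staurosporine the positive control. Representative of 3 independent experiments.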

[15] = Cytotoxicity against human NALM6 cells after 72 hrs by Cell-Titer Glo assay; assay type: functional, cell-based; settings: NALM-6, 72 h
NALM-6 [16] = assay: Induction of apoptosis in human NALM6 cells assessed as necrotic cells at 8.5 uM measured after 24 hrs by annexin V-propidium iodide staining based flow cytometric analysis (reference value: 0.0%); assay type: functional; how it was run: as §1
NALM-6 [17] = assay: Induction of apoptosis in human NALM6 cells assessed as cleaved PARP level at 4.5 uM measured after 12 hrs by immunoblot analysis; assay type: functional, cell-based
How it was run: (§2)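 Immunoblots for activated caspase-3, activated caspase-7, and cleaved and uncleaved PARP. Cells were treated for 3, 6, 12 and 24 hr at 8.0 µM (SEM) or 4.5 µM (Nalm06). Negative controls were DMSO vehicle and an analog at 20 µM.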

[18] = Cytotoxicity against human SEM cells after 72 hrs by Cell-Titer Glo assay; assay type: functional, cell-based
NALM-6 [19] = assay: Induction of apoptosis in human NALM6 cells assessed as activated caspase3 level at 4.5 uM after 12 hrs by immunoblot analysis; assay type: functional, cell-based; how it was run: as §2
SEM cells [20] = assay: Effect on cell cycle in human SEM cells assessed as accumulation at S phase at 8.5 uM after 24 hrs by propidium iodide staining based flow cytometry analysis (reference value: 46.62%); assay type: functional
[21] = molecular target: T1, c-Jun N-terminal kinase, JNK (Homo sapiens) (UniProt P45983+P53779+P45984); assay: Induction of JNK phosphorylation in human SEM cells at 8 uM after 3 to 12 hrs by immunoblot analysis; assay type: cell-based
How it was run: (§3)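 Immunoblot of phospho-JNK and total JNK after 3, 6, 12 and 24 hr treatment at 8.0 µM (SEM) or 4.5 µM (Nalm06), with DMSO and an analog at 20 µM as negative controls. Quantified as the phospho/total JNK ratio normalized to DMSO (set to 1.0).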

SEM cells [22] = assay: Induction of apoptosis in human SEM cells assessed as viable cells at 8 uM measured after 24 hrs by annexin V-propidium iodide staining based flow cytometric analysis (reference value: 1.5%); assay type: functional; settings: read-out: Activity; how it was run: as §1
NALM-6 [23] = assay: Induction of apoptosis in human NALM6 cells assessed as early apoptotic cells at 8.5 uM measured after 24 hrs by annexin V-propidium iodide staining based flow cytometric analysis (reference value: 91.5%); assay type: functional; how it was run: as §1
HepG2 = assay: Cytotoxicity against human HepG2 cells after 72 hrs by Cell-Titer Glo assay; assay type: functional, cell-based; settings: HepG2, 72 h
Jurkat = assay: Cytotoxicity against human Jurkat cells after 72 hrs by Cell-Titer Glo assay; assay type: functional, cell-based
SEM cells [24] = assay: Induction of apoptosis in human SEM cells assessed as uncleaved PARP levels at 8 uM after 3 to 12 hrs by immunoblot analysis; assay type: functional, cell-based; how it was run: as §2
SEM cells [25] = assay: Induction of apoptosis in human SEM cells assessed as activated caspase7 levels at 8.0 uM after 6 and 12 hrs by immunoblot analysis
HEK293 = assay: Cytotoxicity against HEK293 cells after 72 hrs by Cell-Titer Glo assay; assay type: cell-based; settings: Homo sapiens, HEK293, 72 h
BJ = assay: Cytotoxicity against human BJ cells after 72 hrs by Cell-Titer Glo assay; assay type: cell-based
SEM cells [26] = assay: Induction of apoptosis in human SEM cells assessed as cleaved PARP levels at 8 uM after 3, 6 and 12 hrs by immunoblot analysis; assay type: functional, cell-based; how it was run: as §2
SEM cells [27] = assay: Effect on cell cycle in human SEM cells assessed as accumulation at G0/G1 phase at 8.5 uM after 24 hrs by propidium iodide staining based flow cytometry analysis (reference value: 45.75%); assay type: functional
NALM-6 [28] = assay: Induction of apoptosis in human NALM6 cells assessed as activated caspase7 level at 4.5 uM after 6 and 12 hrs by immunoblot analysis; assay type: functional, cell-based; how it was run: as §2
SEM cells [29] = assay: Induction of apoptosis in human SEM cells assessed as activated caspase7 levels at 8 uM after 6 and 12 hrs by immunoblot analysis; assay type: functional, cell-based; how it was run: as §2
SEM cells [30] = assay: Induction of apoptosis in human SEM cells assessed as necrotic cells at 8 uM measured after 24 hrs by annexin V-propidium iodide staining based flow cytometric analysis (reference value: 0.0%); assay type: functional; how it was run: as §1
Raji = assay: Cytotoxicity against human Raji cells after 72 hrs by Cell-Titer Glo assay; assay type: functional, cell-based
SEM cells [31] = assay: Induction of apoptosis in human SEM cells assessed as early apoptotic cells at 8 uM measured after 24 hrs by annexin V-propidium iodide staining based flow cytometric analysis (reference value: 85.3%); assay type: functional; how it was run: as §1
NALM-6 [32] = assay: Induction of apoptosis in human NALM6 cells assessed as cleaved PARP level at 4.5 uM measured from 3 to 6 hrs by immunoblot analysis; assay type: functional, cell-based; how it was run: as §2
SEM cells [33] = assay: Induction of apoptosis in human SEM cells assessed as activated caspase3 levels at 8 uM after 6 hrs by immunoblot analysis; assay type: functional, cell-based; how it was run: as §2
SEM cells [34] = assay: Effect on cell cycle arrest in human SEM cells assessed as accumulation at G2/M phase at 8.0 uM after 24 hrs by propidium iodide staining based flow cytometry analysis (reference value: 7.63%)
[35] = molecular target: T1, c-Jun N-terminal kinase, JNK (Homo sapiens); assay: Induction of JNK phosphorylation in human NALM6 cells at 4.5 uM after 3 to 12 hrs by immunoblot analysis; assay type: cell-based; settings: NALM-6; how it was run: as §3
SEM cells [36] = assay: Induction of apoptosis in human SEM cells assessed as late apoptotic cells at 8 uM measured after 24 hrs by annexin V-propidium iodide staining based flow cytometric analysis (reference value: 7.2%); assay type: functional; how it was run: as §1

CN[C@@H]1C[C@H]2O[C@@](C)([C@@H]1OC)n1c3ccccc3c3c4c(c5c6ccccc6n2c5c31)C(=O)NC4 [STAUROSPORINE]
Activity (SEM cells [1]): Active | Activity (SEM cells [2]): 100% | Activity [3]: Toxic | viability at 1 µM (SEM cells [4]): 5.5% | Activity (NALM-6 [5]): 25% | Activity (NALM-6 [6]): Active | Activity (SEM cells [7]): 2.6% | Activity (NALM-6 [8]): Active | Activity (NALM-6 [9]): 0% | Activity (SEM cells [10]): 0% | Activity (SEM cells [11]): 85.3% | Activity (NALM-6 [12]): 49% | Activity (NALM-6 [13]): Active

C=C[C@@](C)(/C=C/c1ccc(O)c(/C=C/C(=O)c2ccccc2)c1)CCC=C(C)C
Activity (NALM-6 [14]): 81.2% | EC50 [15]: 4.47 µM | Activity (NALM-6 [16]): 0.1% | Activity (NALM-6 [17]): Active | EC50 [18]: 8 µM | Activity (NALM-6 [19]): Active | Activity (SEM cells [20]): 55.75% | Activity [21]: Active | viability at 8 µM (SEM cells [22]): 6.9% | Activity (NALM-6 [23]): 2.5% | EC50 (HepG2): > 52.1 µM | EC50 (Jurkat): > 49 µM | Activity (SEM cells [24]): inactive | Activity (SEM cells [25]): Active | EC50 (HEK293): > 7.41 µM | EC50 (BJ): > 20 µM | Activity (SEM cells [26]): Active | Activity (SEM cells [27]): 36.25% | Activity (NALM-6 [28]): Active | Activity (SEM cells [29]): Active | Activity (SEM cells [30]): 0% | EC50 (Raji): > 26 µM | Activity (SEM cells [31]): 0.9% | Activity (NALM-6 [32]): inactive | Activity (SEM cells [33]): Active | Activity (SEM cells [34]): 8% | Activity [35]: inactive | Activity (SEM cells [36]): 81.1%

COc1ccc(/C=C/[C@@](C)(/C=C/c2ccc(O)c(/C=C/C(=O)OC(C)(C)C)c2)CCC=C(C)C)cc1
EC50 [15]: > 43.5 µM | EC50 [18]: > 36.6 µM | EC50 (HepG2): > 52.1 µM | EC50 (Jurkat): > 49 µM | EC50 (HEK293): > 36.6 µM | EC50 (BJ): > 36.6 µM | EC50 (Raji): > 26 µM

C=C[C@@](C)(/C=C/c1ccc(O)cc1)CCC1OC1(C)C (some centres undefined)
EC50 [15]: > 43.5 µM | EC50 [18]: > 36.6 µM | EC50 (HepG2): > 52.1 µM | EC50 (Jurkat): > 49 µM | EC50 (HEK293): > 36.6 µM | EC50 (BJ): > 36.6 µM | EC50 (Raji): > 22.6 µM

C=C[C@@](C)(/C=C/c1ccc(O)c(/C=C/c2ccc(Cl)c(Cl)c2)c1)CCC=C(C)C
EC50 [15]: 7.51 µM | EC50 [18]: > 7.51 µM | EC50 (HepG2): > 52.1 µM | EC50 (Jurkat): > 49 µM | EC50 (HEK293): > 36.6 µM | EC50 (BJ): > 13 µM | EC50 (Raji): > 26 µM

C=C[C@@](C)(/C=C/c1ccc(O)cc1)CCC(O)C(C)(C)O (some centres undefined)
EC50 [15]: > 43.5 µM | EC50 [18]: > 36.6 µM | EC50 (HepG2): > 52.1 µM | EC50 (Jurkat): > 49 µM | EC50 (HEK293): > 36.6 µM | EC50 (BJ): > 36.6 µM | EC50 (Raji): > 26 µM
